Results from ChEMBL document CHEMBL4699451, “Discovery of BIIB068: A Selective, Potent, Reversible Bruton's Tyrosine Kinase Inhibitor as an Orally Efficacious Agent for Autoimmune Diseases” (J Med Chem, 2020).

Columns and labels:
[1] = In vivo inhibition of BTK-dependent B cell activation in TI-2 antigen/ NP-Ficoll-induced DBA1 mouse immunized model assessed as reduction in anti-NP IgM antibody titer administered orally twice daily for 10 days measured post last dose by ELISA; assay type: functional, organism-based; conditions: DBA1, po, 240 h, dose mg/kg 1-50, time 10 day
[2] = Lipophilicity, log D of compound by UV-HPLC method; assay type: physicochemical
[3] = Kinetic solubility of compound at pH 6.8 by shake flask method; assay type: physicochemical; conditions: buffer, read-out: Kinetic_solubility
[4] = Clearance in Sprague-Dawley rat at 1 mg/kg, iv relative to hepatic blood flow; assay type: ADME, organism-based; conditions: in vivo
[5] = Protein binding in human plasma assessed as unbound fraction at 2 uM by rapid equilibrium dialysis method; assay type: ADME, cell-free
Procedure, shortened: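 Unbound fraction in human plasma determined by rapid equilibrium dialysis at 2 µM compound.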

[6] = Kinetic solubility of compound at pH 1.5 by shake flask method; assay type: physicochemical; conditions: buffer, read-out: Kinetic_solubility
[7] = AUC in rat at 5 mg/kg, po; assay type: ADME, organism-based; parameters: dose 5 mg/kg; conditions: in vivo
[8] = Half life in rat at 1 mg/kg, iv; assay type: ADME, organism-based; conditions: in vivo
[9] = Volume of distribution at steady state in rat at 1 mg/kg, iv; assay type: ADME, organism-based; conditions: in vivo, read-out: Vdss
Procedure, shortened: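 Intravenous dosing at 1 mg/kg in male SD rats, measured in triplicate; vehicle 40% NMP solution. Clearance expressed as %Qh.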

[10] = Clearance in dog at 1 mg/kg, iv; assay type: ADME, organism-based, Canis lupus familiaris; conditions: in vivo
[11] = Volume of distribution at steady state in dog at 1 mg/kg, iv; assay type: ADME, organism-based, Canis lupus familiaris; conditions: in vivo, read-out: Vdss
Procedure, shortened: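 Intravenous dosing at 1 mg/kg; vehicle 70:30 PEG-400:H2O solution.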

[12] = Oral bioavailability in cynomolgus monkey at 5 mg/kg; assay type: ADME, organism-based, Macaca fascicularis; conditions: in vivo
[13] = Clearance in cynomolgus monkey at 1 mg/kg, iv; assay type: ADME, organism-based, Macaca fascicularis; conditions: in vivo
[14] = Half life in cynomolgus monkey at 1 mg/kg, iv; assay type: ADME, organism-based, Macaca fascicularis; conditions: in vivo
[15] = Clearance in cynomolgus monkey at 1 mg/kg, iv relative to hepatic blood flow; assay type: ADME, organism-based, Macaca fascicularis; conditions: in vivo
[16] = target: Cytochrome P450 2C9 (Homo sapiens, UniProt P11712); assay: Inhibition of CYP2C9 in human liver microsomes using tolbutamide as substrate measured after 15 mins in presence of NADPH by LC-MS/MS analysis; assay type: ADME
Sequence of Cytochrome P450 2C9 (P11712 whole entry): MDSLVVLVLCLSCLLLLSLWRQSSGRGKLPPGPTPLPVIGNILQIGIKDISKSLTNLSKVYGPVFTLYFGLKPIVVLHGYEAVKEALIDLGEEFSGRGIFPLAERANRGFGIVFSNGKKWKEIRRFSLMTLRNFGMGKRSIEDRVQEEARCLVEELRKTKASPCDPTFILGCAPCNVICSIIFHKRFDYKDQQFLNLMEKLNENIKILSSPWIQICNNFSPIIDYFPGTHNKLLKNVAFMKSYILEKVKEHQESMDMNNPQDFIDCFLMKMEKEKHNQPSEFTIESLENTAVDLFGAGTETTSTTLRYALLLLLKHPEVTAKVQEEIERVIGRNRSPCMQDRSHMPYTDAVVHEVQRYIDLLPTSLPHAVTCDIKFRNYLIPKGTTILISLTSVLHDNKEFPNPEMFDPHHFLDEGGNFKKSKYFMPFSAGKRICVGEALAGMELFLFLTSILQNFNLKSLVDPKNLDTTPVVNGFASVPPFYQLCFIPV

[17] = target: T1, Cytochrome P450 3A4 (Homo sapiens, UniProt P08684); assay: Inhibition of CYP3A4 in human liver microsomes using testosterone as substrate measured after 15 mins in presence of NADPH by LC-MS/MS analysis; assay type: ADME
T1 sequence (P08684 whole entry): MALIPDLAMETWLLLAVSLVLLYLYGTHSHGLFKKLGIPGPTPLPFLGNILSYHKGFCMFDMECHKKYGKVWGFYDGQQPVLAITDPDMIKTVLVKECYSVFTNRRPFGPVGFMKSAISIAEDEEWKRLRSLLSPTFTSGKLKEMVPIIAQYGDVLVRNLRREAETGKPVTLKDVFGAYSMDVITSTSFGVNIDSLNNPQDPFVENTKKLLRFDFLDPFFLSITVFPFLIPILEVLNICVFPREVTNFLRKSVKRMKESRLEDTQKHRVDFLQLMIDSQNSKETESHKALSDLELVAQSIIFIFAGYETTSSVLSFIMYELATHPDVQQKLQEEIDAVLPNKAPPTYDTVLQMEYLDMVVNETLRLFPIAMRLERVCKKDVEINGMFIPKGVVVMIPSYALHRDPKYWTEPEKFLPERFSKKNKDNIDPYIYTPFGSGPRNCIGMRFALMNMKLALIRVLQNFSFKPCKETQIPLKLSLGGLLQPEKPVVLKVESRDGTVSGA

[18] = target: T1, Cytochrome P450 3A4; assay: Time-dependent inhibition of CYP3A4 in human liver microsomes using testosterone in presence of NADPH by LC-MS/MS analysis; assay type: ADME
[19] = target: Voltage-gated inwardly rectifying potassium channel KCNH2 (Homo sapiens, UniProt Q12809); assay: Inhibition of human ERG by automated patch-clamp assay
Sequence of Voltage-gated inwardly rectifying potassium channel KCNH2 (Q12809 whole entry): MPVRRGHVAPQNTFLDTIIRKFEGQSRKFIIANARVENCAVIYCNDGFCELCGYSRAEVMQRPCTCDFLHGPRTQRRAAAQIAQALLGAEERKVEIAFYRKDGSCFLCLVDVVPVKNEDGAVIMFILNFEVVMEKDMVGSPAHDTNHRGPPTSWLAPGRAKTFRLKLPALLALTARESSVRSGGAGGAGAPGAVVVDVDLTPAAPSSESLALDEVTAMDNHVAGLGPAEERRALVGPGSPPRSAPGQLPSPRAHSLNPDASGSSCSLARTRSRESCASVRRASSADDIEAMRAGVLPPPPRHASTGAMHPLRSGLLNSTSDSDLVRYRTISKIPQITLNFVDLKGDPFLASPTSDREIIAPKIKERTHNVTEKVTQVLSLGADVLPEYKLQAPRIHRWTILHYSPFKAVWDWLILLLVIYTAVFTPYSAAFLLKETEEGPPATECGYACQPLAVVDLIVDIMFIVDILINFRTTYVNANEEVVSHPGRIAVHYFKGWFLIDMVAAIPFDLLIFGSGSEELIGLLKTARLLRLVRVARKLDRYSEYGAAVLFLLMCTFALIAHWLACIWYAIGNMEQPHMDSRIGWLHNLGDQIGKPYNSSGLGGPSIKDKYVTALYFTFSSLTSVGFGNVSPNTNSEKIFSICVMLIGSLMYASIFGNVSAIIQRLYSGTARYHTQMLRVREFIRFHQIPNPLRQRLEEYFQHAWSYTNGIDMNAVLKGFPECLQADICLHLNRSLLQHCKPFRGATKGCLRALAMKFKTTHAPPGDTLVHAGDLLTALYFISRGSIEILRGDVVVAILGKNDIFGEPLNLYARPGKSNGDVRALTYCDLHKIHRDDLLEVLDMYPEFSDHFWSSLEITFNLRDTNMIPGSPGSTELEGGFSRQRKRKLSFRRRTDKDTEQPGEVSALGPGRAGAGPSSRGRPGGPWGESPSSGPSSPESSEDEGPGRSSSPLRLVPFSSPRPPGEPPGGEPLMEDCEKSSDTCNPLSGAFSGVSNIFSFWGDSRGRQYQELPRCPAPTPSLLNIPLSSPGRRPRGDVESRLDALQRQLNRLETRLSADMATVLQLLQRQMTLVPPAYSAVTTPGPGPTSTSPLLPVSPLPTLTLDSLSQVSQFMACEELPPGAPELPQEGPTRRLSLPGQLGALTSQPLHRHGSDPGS

[20] = Protein binding in rat plasma assessed as unbound fraction; assay type: ADME, cell-free
[21] = Protein binding in cynomolgus monkey plasma assessed as unbound fraction; assay type: ADME, cell-free, Macaca fascicularis
[22] = Protein binding in dog plasma assessed as unbound fraction; assay type: ADME, cell-free, Canis lupus familiaris
[23] = Stability in rat plasma assessed as parent compound remaining after 6 hrs; assay type: ADME, cell-free; conditions: read-out: Stabilty
Procedure, shortened: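 Compound incubated in plasma for 6 hours, then percentage of parent compound remaining determined.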

[24] = Drug metabolism in human liver microsomes assessed as O-deisopropylation; assay type: ADME, Microsome
[25] = Drug metabolism in human liver microsomes assessed as oxidation at pyrazole moiety; assay type: ADME, Microsome
[26] = Drug metabolism in human liver microsomes assessed as N-demethylation; assay type: ADME, Microsome
[27] = target: Tyrosine-protein kinase BTK (Mus musculus, UniProt P35991); assay: In vivo inhibition of BTK in TI-2 antigen/ NP-Ficoll-induced DBA1 mouse immunized model assessed as reduction in BTK phosphorylation administered orally twice daily for 10 days measured post last dose; assay type: functional, organism-based
Sequence of Tyrosine-protein kinase BTK (P35991 whole entry): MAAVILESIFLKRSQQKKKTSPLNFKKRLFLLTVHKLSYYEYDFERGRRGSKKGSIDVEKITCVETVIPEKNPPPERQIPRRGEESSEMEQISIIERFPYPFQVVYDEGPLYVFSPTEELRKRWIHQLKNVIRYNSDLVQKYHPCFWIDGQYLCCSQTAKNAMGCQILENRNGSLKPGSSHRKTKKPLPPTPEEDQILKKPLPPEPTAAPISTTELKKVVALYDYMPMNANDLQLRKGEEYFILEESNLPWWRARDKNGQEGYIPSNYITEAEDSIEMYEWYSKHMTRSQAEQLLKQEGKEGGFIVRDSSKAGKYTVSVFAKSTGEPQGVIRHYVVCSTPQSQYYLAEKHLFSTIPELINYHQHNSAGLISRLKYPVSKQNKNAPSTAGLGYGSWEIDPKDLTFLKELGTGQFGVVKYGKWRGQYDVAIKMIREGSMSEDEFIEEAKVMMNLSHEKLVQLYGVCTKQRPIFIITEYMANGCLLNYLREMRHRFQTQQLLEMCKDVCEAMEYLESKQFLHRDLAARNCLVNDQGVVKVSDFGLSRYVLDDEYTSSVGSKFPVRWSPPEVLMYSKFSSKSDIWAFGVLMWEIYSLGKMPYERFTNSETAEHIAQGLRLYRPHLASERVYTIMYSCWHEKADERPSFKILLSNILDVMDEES
Procedure, shortened: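 Female DBA/1 mice, nine per arm, were immunized with 30 µg NP-Ficoll ip on day 0 and dosed PO twice daily for 10 days (1-50 mg/kg/dose) in 0.5% carboxymethylcellulose/0.1% Tween 80. On day 10, serum NP-specific IgM was measured by ELISA on NP-BSA plates (biotin anti-IgM, streptavidin-HRP, ABTS, 405 nm) and titer interpolated against a pooled positive serum standard, reported as reduction vs vehicle. Whole-blood pBTK was taken at pre-last dose and 1 and 4 h post final dose.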

[28] = Toxicity in Sprague-Dawley rat assessed as effect on clinical sign measured up to 13 weeks; conditions: in vivo, 2184 h
Procedure, shortened: (§1)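 GLP toxicity studies lasting up to 13 weeks, run in Sprague-Dawley rats and cynomolgus monkeys.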

[29] = Toxicity in Sprague-Dawley rat assessed as change in body weight measured up to 13 weeks; conditions: in vivo, 2184 h; procedure, shortened: as §1
[30] = Toxicity in Sprague-Dawley rat assessed as change in ECG measured up to 13 weeks; conditions: in vivo, 2184 h; procedure, shortened: as §1
[31] = Toxicity in Sprague-Dawley rat assessed as effect on organ weight measured up to 13 weeks; conditions: in vivo, 2184 h; procedure, shortened: as §1
[32] = Toxicity in cynomolgus monkey assessed as change in body weight measured up to 13 weeks; parameters: species or system Macaca fascicularis; conditions: in vivo, 2184 h; procedure, shortened: as §1
[33] = Toxicity in cynomolgus monkey assessed as effect on food consumption measured up to 13 weeks; parameters: species or system Macaca fascicularis; conditions: in vivo, 2184 h; procedure, shortened: as §1
[34] = Toxicity in cynomolgus monkey assessed as effect on organ weight measured up to 13 weeks; parameters: species or system Macaca fascicularis; conditions: in vivo, 2184 h; procedure, shortened: as §1
[35] = Toxicity in cynomolgus monkey assessed as effect on gross pathology measured up to 13 weeks; parameters: species or system Macaca fascicularis; conditions: in vivo, 2184 h; procedure, shortened: as §1
[36] = Toxicity in cynomolgus monkey measured up to 13 weeks; parameters: species or system Macaca fascicularis; conditions: in vivo; procedure, shortened: as §1
[37] = AUC (infinity) in Sprague-Dawley rat at 50 mg/kg; assay type: ADME, organism-based; parameters: time infinity, dose 50 mg/kg; conditions: in vivo
Procedure, shortened: (§2)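 Sprague-Dawley rats and cynomolgus monkeys given compound daily in GLP toxicity studies lasting up to 13 weeks; daily AUCinf taken at the no-observed-adverse-effect dose level of each species.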

[38] = AUC (infinity) in cynomolgus monkey at 100 mg/kg; assay type: ADME, organism-based, Macaca fascicularis; parameters: time infinity, dose 100 mg/kg; conditions: in vivo; procedure, shortened: as §2
[39] = Toxicity in Sprague-Dawley rat assessed as effect on CNS administered as single dose; conditions: in vivo
Procedure, shortened: (§3)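 Single-dose CNS and respiratory safety studies in rats.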

[40] = Toxicity in Sprague-Dawley rat assessed as effect on respiratory system administered as single dose; conditions: in vivo; procedure, shortened: as §3
[41] = Toxicity in cynomolgus monkey assessed as effect on cardiovascular system administered as single dose; parameters: species or system Macaca fascicularis; conditions: in vivo
Procedure, shortened: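 Single-dose cardiovascular safety study in cynomolgus monkeys.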

[42] = Genotoxicity in Sprague-Dawley rat assessed as clastogenic activity by micronucleus assay; assay type: toxicity
Procedure, shortened: (§4)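 In vivo micronucleus test in Sprague-Dawley rats; bone marrow scored for micronuclei, clastogenic activity and disruption of the mitotic apparatus.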

[43] = Genotoxicity in Sprague-Dawley rat assessed as disruption of mitotic apparatus in bone marrow by micronucleus assay; assay type: toxicity; procedure, shortened: as §4
[44] = Genotoxicity in Sprague-Dawley rat assessed as micronuclei formation by micronucleus assay; assay type: toxicity; procedure, shortened: as §4
[45] = Half life in human at 10 to 120 mg administered orally using tablet form of sample; assay type: ADME; conditions: in vivo, po, dose 10-120 mg
Procedure, shortened: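 Phase I single ascending dose study in healthy volunteers; oral tablet at 10 mg escalating through a 120 mg cohort; plasma pharmacokinetics followed, median t1/2 reported per cohort.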

Question: Which ED50 [1] does the source give for `Cc1cc(-c2ccnc(Nc3cnn(C)c3)n2)ccc1CNC(=O)N1CC(OC(C)C)C1` here?
Answer: 4.4 mg/kg

Question: And the logD [2]?
Answer: 2.32

Question: And the solubility kinetic [3]?
Answer: > 10 µg/mL

Question: And the CL [4]?
Answer: 1%

Question: What about the fraction unbound at 2 µM [5] of the same compound?
Answer: 0.059

Question: What about the solubility kinetic [6] of the same compound?
Answer: > 50 µg/mL

Question: What about the AUC [7] of the same compound?
Answer: 11.9 µg·h/mL

Question: And the half-life [8]?
Answer: 1.2 h

Question: And the Vd [9]?
Answer: 0.2 L/kg

Question: What about the clearance [10] of the same compound?
Answer: 11 mL/min/kg

Question: What about the Vd [11] of the same compound?
Answer: 1.2 L/kg

Question: And the bioavailability [12]?
Answer: 32%

Question: And the clearance [13]?
Answer: 11 mL/min/kg

Question: What about the half-life [14] of the same compound?
Answer: 0.9 h

Question: What about the CL [15] of the same compound?
Answer: 26%

Question: What about the IC50 [16] of the same compound?
Answer: > 25 µM

Question: What about the IC50 [17] of the same compound?
Answer: > 25 µM

Question: And the Ki [18]?
Answer: 50 µM

Question: What about the IC50 [19] of the same compound?
Answer: > 50 µM

Question: And the fraction unbound [20]?
Answer: 0.0128

Question: And the fraction unbound [21]?
Answer: 0.0362

Question: What about the fraction unbound [22] of the same compound?
Answer: 0.113

Question: What about the remaining at 6 h [23] of the same compound?
Answer: > 95%

Question: What about the Drug metabolism [24] of the same compound?
Answer: Metabolite_Detected

Question: What about the Drug metabolism [25] of the same compound?
Answer: Metabolite_Detected

Question: What about the Drug metabolism [26] of the same compound?
Answer: Metabolite_Detected

Question: What about the IC50 [27] of the same compound?
Answer: 0.13 µM

Question: What about the Activity [28] of the same compound?
Answer: Non-Toxic

Question: What about the Activity [29] of the same compound?
Answer: Non-Toxic

Question: And the Activity [30]?
Answer: Non-Toxic

Question: And the Activity [31]?
Answer: Non-Toxic

Question: What about the Activity [32] of the same compound?
Answer: Non-Toxic

Question: And the Activity [33]?
Answer: Non-Toxic

Question: What about the Activity [34] of the same compound?
Answer: Non-Toxic

Question: And the Activity [35]?
Answer: Non-Toxic

Question: And the NOAEL at 2184 h [36]?
Answer: 100 mg/kg/day

Question: And the AUC(0-inf) [37]?
Answer: 376 µg·h/mL

Question: What about the AUC(0-inf) [38] of the same compound?
Answer: 129 µg·h/mL

Question: And the Activity [39]?
Answer: Non-Toxic

Question: What about the Activity [40] of the same compound?
Answer: Non-Toxic

Question: And the Activity [41]?
Answer: Non-Toxic

Question: And the Activity [42]?
Answer: Non-Toxic

Question: What about the Activity [43] of the same compound?
Answer: Non-Toxic

Question: What about the Activity [44] of the same compound?
Answer: Non-Toxic

Question: And the half-life [45]?
Answer: 6 h
